Laboratory results as given in ChEMBL document CHEMBL1782026, “Synthesis and biological evaluation of 1α,25-dihydroxyvitamin D(3) analogues hydroxymethylated at C-26” (2011).
Calls of active or inactive are those of the source. The rule behind the calls is not given here.

What was measured:
MCF7 [1] = experiment: Antiproliferative activity against human MCF7 cells assessed as DNA level measured after 6 days by calorimetric analysis; format: functional, cell-based
How it was run: (§1)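 MCF-7 cells in DMEM F12 with 5% FBS at 37 °C, 5% CO2, seeded at 100 000 cells/well in six-well plates. After 24 h, treated in triplicate for 6 days with graded doses or 0.1% ethanol vehicle; medium and ligand replaced every other day. DNA content by Burton assay, expressed as percent of vehicle control; three independent experiments, mean ± SD.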

MCF7 [2] = experiment: Antiproliferative activity against human MCF7 cells assessed as DNA level at 1 nM measured after 6 days by calorimetric analysis; format: functional; conditions: MCF7, 144 h, read-out: GI; how it was run: as §1
MCF7 [3] = experiment: Antiproliferative activity against human MCF7 cells assessed as DNA level at 10 nM measured after 6 days by calorimetric analysis; format: functional; conditions: MCF7, 144 h, read-out: GI; how it was run: as §1
MCF7 [4] = experiment: Antiproliferative activity against human MCF7 cells assessed as DNA level at 100 nM measured after 6 days by calorimetric analysis; format: functional; conditions: MCF7, 144 h, read-out: GI; how it was run: as §1
SW480-ADH [5] = experiment: Induction of E-cadherin expression in human SW480-ADH cell at 10^-7 M after 48 hrs by Western blot analysis; format: functional, cell-based
How it was run: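 SW480-ADH cells grown in RPMI with 10% FCS, GlutaMAX and penicillin/streptomycin. Treated 48 h at 10^-7 M in charcoal-treated FCS medium; controls received matching vehicle. Anti-E-cadherin Western blot with β-tubulin as loading control and ECL detection. Values are mean fold-increase from two experiments.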

[6] = target: T1, Vitamin D3 receptor (Homo sapiens) (UniProt P11473); experiment: Transactivation of human VDR transfected in human SW480-ADH cells assessed as vitamin D response element-mediated transcriptional activity measured 8 hrs post infection by luciferase reporter gene assay; format: cell-based
T1 sequence (whole entry): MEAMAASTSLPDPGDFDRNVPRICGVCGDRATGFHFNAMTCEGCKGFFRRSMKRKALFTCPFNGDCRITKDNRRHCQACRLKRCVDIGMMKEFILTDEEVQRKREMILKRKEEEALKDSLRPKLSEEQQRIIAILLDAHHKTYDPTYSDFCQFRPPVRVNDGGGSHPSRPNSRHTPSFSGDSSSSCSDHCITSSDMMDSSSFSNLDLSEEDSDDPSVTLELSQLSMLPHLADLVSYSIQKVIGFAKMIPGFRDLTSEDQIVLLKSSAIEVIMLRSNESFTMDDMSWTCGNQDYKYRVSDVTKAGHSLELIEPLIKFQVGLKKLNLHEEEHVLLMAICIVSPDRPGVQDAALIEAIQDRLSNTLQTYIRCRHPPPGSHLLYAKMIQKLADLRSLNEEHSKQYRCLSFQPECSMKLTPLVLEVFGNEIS
How it was run: (§2)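 SW480-ADH cells, transfected in triplicate (JetPEI) with 4VDRE-DR3-tk-LUC reporter, four tandem consensus DR3 VDREs upstream of HSV tk promoter. Treated with graded concentrations in charcoal-treated FCS medium, read at 8 or 48 h. Firefly luciferase normalized to Renilla by dual luciferase assay; mean ± SD, n = 3.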

[7] = target: T1, Vitamin D3 receptor (Homo sapiens); experiment: Transactivation of human VDR transfected in human SW480-ADH cells assessed as vitamin D response element-mediated transcriptional activity measured 48 hrs post infection by luciferase reporter gene assay; format: cell-based; how it was run: as §2
SW480-ADH [8] = experiment: Induction of differentiation of human SW480-ADH cells to adhesive epithelial phenotype at 10^-7 M after 48 hrs by phase-contrast microscopy; format: functional, cell-based
How it was run: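 SW480-ADH cells in RPMI/10% FCS were exposed for 48 h to 10^-7 M compound or vehicle in charcoal-treated FCS medium. Adhesive epithelial morphology was judged by phase-contrast microscopy; a representative experiment is shown.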

[9] = target: T1, Vitamin D3 receptor (Homo sapiens); experiment: Transactivation of human VDR transfected in african green monkey COS7 cells after 24 hrs by luciferase reporter gene assay; format: cell-based; conditions: COS-7
How it was run: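 Transfected 16 h (Polyfect) with 62.5 ng WT VDR expression plasmid and 125 ng rat 24-hydroxylase promoter VDRE-luciferase. Then treated 24 h with graded concentrations in DMEM with 1% bovine growth serum, lysed, and assayed by dual luciferase; ±SD.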

Activity [6]	Activity [7]	Activity [9]	Structure (SMILES)	growth inhibition (GI) (MCF7 [1])	inhibition of growth at 0.001 µM (MCF7 [2]) [%]	inhibition of growth at 0.01 µM (MCF7 [3]) [%]	inhibition of growth at 0.1 µM (MCF7 [4]) [%]	Activity (SW480-ADH [5])	Activity (SW480-ADH [8])
–	–	–	C=C1/C(=C\C=C2/CCC[C@]3(C)[C@@H]([C@H](C)CCCC(C)(C)O)CC[C@@H]23)C[C@@H](O)C[C@@H]1O [CALCITRIOL]	Dose-dependent effect	15	50	66	–	–
Dose-dependent effect	Dose-dependent effect	–	C=C1/C(=C\C=C2/CCC[C@]3(C)[C@@H]([C@H](C)CCC[C@@](C)(O)CCO)CC[C@@H]23)C[C@@H](O)C[C@@H]1O	–	–	–	53	Active	Active
Dose-dependent effect	Dose-dependent effect	Active	C=C1/C(=C\C=C2/CCC[C@]3(C)[C@@H]([C@H](C)CCC[C@@](C)(O)[C@@H](C)CO)CC[C@@H]23)C[C@@H](O)C[C@@H]1O	–	–	–	65	Active	Active
